Reference: ChEMBL document CHEMBL1629487, “Synthesis and in vitro antimicrobial evaluation of novel fluoroquinolone derivatives” (2010)
Converted amounts (≈) assume the structure as drawn.

Tested on: Aeromonas hydrophila
Assay: Antimicrobial activity against Aeromonas hydrophila ATCC 7966 after 18 to 24 hrs by microbroth dilution method
Assay type: functional
Conditions: not given
Summary of the method: (§1)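 Bacteria were cultured in Mueller Hinton broth in 96-well microtiter plates, and the suspensions were added to MHB containing varying concentrations of test compound. Plates were incubated at 37 °C for 18–24 h, then read visually with a reading mirror and spectrophotometrically at 450 nm. MIC was taken as the lowest concentration giving complete suppression of visible growth.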

| SMILES | MIC [µg/mL] |
| --- | --- |
| CCn1cc(C(=O)O)c(=O)c2cc(F)c(N3CCC(NC)CC3)c(F)c21 | 2 (≈ 5.47 µM) |
| CCn1cc(C(=O)O)c(=O)c2cc(F)c(N3CCC(N4CCCCC4)CC3)c(F)c21 | 0.5 (≈ 1.19 µM) |

Tested on: Proteus mirabilis
Assay: Antimicrobial activity against Proteus mirabilis ATCC 7002 after 18 to 24 hrs by microbroth dilution method
Assay type: functional
Conditions: not given
Summary of the method: as §1

| SMILES | MIC [µg/mL] |
| --- | --- |
| CCn1cc(C(=O)O)c(=O)c2cc(F)c(N3CCC(C)CC3)c(F)c21 | 2.5 (≈ 7.14 µM) |
| CCn1cc(C(=O)O)c(=O)c2cc(F)c(N3CCN(c4ccccc4)CC3)c(F)c21 | 1.5 (≈ 3.63 µM) |
| CCn1cc(C(=O)O)c(=O)c2cc(F)c(N3CCN(c4ccc(F)cc4)CC3)c(F)c21 | 1.25 (≈ 2.9 µM) |
| CCn1cc(C(=O)O)c(=O)c2cc(F)c(N3CCN(c4ccccc4C#N)CC3)c(F)c21 | 2.5 (≈ 5.7 µM) |
| CCn1cc(C(=O)O)c(=O)c2cc(F)c(N3CCC(NC)CC3)c(F)c21 | 1.25 (≈ 3.42 µM) |
| CCn1cc(C(=O)O)c(=O)c2cc(F)c(N3CCC(N4CCCCC4)CC3)c(F)c21 | 1.25 (≈ 2.98 µM) |

Tested on: Streptococcus sanguinis
Assay: Antimicrobial activity against Streptococcus sanguinis ATCC 10556 after 18 to 24 hrs by microbroth dilution method
Assay type: functional
Conditions: not given
Summary of the method: as §1

| SMILES | MIC [µg/mL] |
| --- | --- |
| CCn1cc(C(=O)O)c(=O)c2cc(F)c(N3CCC(NC)CC3)c(F)c21 | 2 (≈ 5.47 µM) |

Tested on: Pseudomonas aeruginosa
Assay: Antimicrobial activity against Pseudomonas aeruginosa ATCC 10145 after 18 to 24 hrs by microbroth dilution method
Assay type: functional
Conditions: not given
Summary of the method: as §1

| SMILES | MIC [µg/mL] |
| --- | --- |
| CCn1cc(C(=O)O)c(=O)c2cc(F)c(N3CCC(NC)CC3)c(F)c21 | 1 (≈ 2.74 µM) |

Tested on: Candida albicans
Assay: Antimicrobial activity against Candida albicans ATCC 90028 after 18 to 24 hrs by microbroth dilution method
Assay type: functional
Conditions: not given
Summary of the method: (§2)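 Fungal isolates were cultivated in Sabouraud's broth in 96-well microtiter plates, and the suspensions were added to SDB containing varying concentrations of test compound. Plates were incubated at 37 °C for 18–24 h, then read visually with a reading mirror and spectrophotometrically at 450 nm. MIC was taken as the lowest concentration completely suppressing visible growth.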

| SMILES | MIC [µg/mL] |
| --- | --- |
| CCn1cc(C(=O)O)c(=O)c2cc(F)c(N3CCN(c4ccccc4)CC3)c(F)c21 | 413 (≈ 1000 µM) |
| CCn1cc(C(=O)O)c(=O)c2cc(F)c(N3CCNCC3)cc21 [NORFLOXACIN] | 312 (≈ 979 µM) |

Tested on: Staphylococcus aureus
Assay: Antimicrobial activity against Staphylococcus aureus ATCC 11632 after 18 to 24 hrs by microbroth dilution method
Assay type: functional
Conditions: not given
Summary of the method: as §1

| SMILES | MIC [µg/mL] |
| --- | --- |
| CCn1cc(C(=O)O)c(=O)c2cc(F)c(N3CCN(c4ccccc4)CC3)c(F)c21 | 1 (≈ 2.42 µM) |
| CCn1cc(C(=O)O)c(=O)c2cc(F)c(N3CCC(NC)CC3)c(F)c21 | 2.5 (≈ 6.84 µM) |
| CCn1cc(C(=O)O)c(=O)c2cc(F)c(N3CCC(N4CCCCC4)CC3)c(F)c21 | 2.5 (≈ 5.96 µM) |

Tested on: Vibrio parahaemolyticus
Assay: Antimicrobial activity against Vibrio parahaemolyticus ATCC 17802 after 18 to 24 hrs by microbroth dilution method
Assay type: functional
Conditions: not given
Summary of the method: as §1

| SMILES | MIC [µg/mL] |
| --- | --- |
| CCn1cc(C(=O)O)c(=O)c2cc(F)c(N3CCC(C)CC3)c(F)c21 | 1.5 (≈ 4.28 µM) |
| CCn1cc(C(=O)O)c(=O)c2cc(F)c(N3CCN(c4ccc(F)cc4)CC3)c(F)c21 | 1.5 (≈ 3.48 µM) |
| CCn1cc(C(=O)O)c(=O)c2cc(F)c(N3CCN(c4ccccc4C#N)CC3)c(F)c21 | 1.5 (≈ 3.42 µM) |
| CCn1cc(C(=O)O)c(=O)c2cc(F)c(N3CCC(NC)CC3)c(F)c21 | 0.5 (≈ 1.37 µM) |
| CCn1cc(C(=O)O)c(=O)c2cc(F)c(N3CCC(N4CCCCC4)CC3)c(F)c21 | 2.5 (≈ 5.96 µM) |

Tested on: Vibrio alginolyticus
Assay: Antimicrobial activity against Vibrio alginolyticus ATCC 17749 after 18 to 24 hrs by microbroth dilution method
Assay type: functional
Conditions: not given
Summary of the method: as §1

| SMILES | MIC [µg/mL] |
| --- | --- |
| CCn1cc(C(=O)O)c(=O)c2cc(F)c(N3CCC(NC)CC3)c(F)c21 | 2.5 (≈ 6.84 µM) |

Tested on: Bacillus subtilis
Assay: Antimicrobial activity against Bacillus subtilis ATCC 11774 after 18 to 24 hrs by microbroth dilution method
Assay type: functional
Conditions: not given
Summary of the method: as §1

| SMILES | MIC [µg/mL] |
| --- | --- |
| CCn1cc(C(=O)O)c(=O)c2cc(F)c(N3CCC(C)CC3)c(F)c21 | 5 (≈ 14.3 µM) |
| CCn1cc(C(=O)O)c(=O)c2cc(F)c(N3CCN(c4ccccc4)CC3)c(F)c21 | 5 (≈ 12.1 µM) |
| CCn1cc(C(=O)O)c(=O)c2cc(F)c(N3CCN(c4ccc(F)cc4)CC3)c(F)c21 | 2.5 (≈ 5.79 µM) |
| CCn1cc(C(=O)O)c(=O)c2cc(F)c(N3CCN(c4ccccc4C#N)CC3)c(F)c21 | 1.5 (≈ 3.42 µM) |
| CCn1cc(C(=O)O)c(=O)c2cc(F)c(N3CCC(NC)CC3)c(F)c21 | 1.25 (≈ 3.42 µM) |

Tested on: Streptococcus salivarius
Assay: Antimicrobial activity against Streptococcus salivarius ATCC 13419 after 18 to 24 hrs by microbroth dilution method
Assay type: functional
Conditions: not given
Summary of the method: as §1

| SMILES | MIC [µg/mL] |
| --- | --- |
| CCn1cc(C(=O)O)c(=O)c2cc(F)c(N3CCC(C)CC3)c(F)c21 | 2.5 (≈ 7.14 µM) |
| CCn1cc(C(=O)O)c(=O)c2cc(F)c(N3CCN(c4ccccc4)CC3)c(F)c21 | 1 (≈ 2.42 µM) |
| CCn1cc(C(=O)O)c(=O)c2cc(F)c(N3CCN(c4ccc(F)cc4)CC3)c(F)c21 | 1.5 (≈ 3.48 µM) |
| CCn1cc(C(=O)O)c(=O)c2cc(F)c(N3CCN(c4ccccc4C#N)CC3)c(F)c21 | 2.5 (≈ 5.7 µM) |
| CCn1cc(C(=O)O)c(=O)c2cc(F)c(N3CCC(NC)CC3)c(F)c21 | 2.5 (≈ 6.84 µM) |
| CCn1cc(C(=O)O)c(=O)c2cc(F)c(N3CCC(N4CCCCC4)CC3)c(F)c21 | 2.5 (≈ 5.96 µM) |

Tested on: Proteus vulgaris
Assay: Antimicrobial activity against Proteus vulgaris ATCC 49132 after 18 to 24 hrs by microbroth dilution method
Assay type: functional
Conditions: not given
Summary of the method: as §1

| SMILES | MIC [µg/mL] |
| --- | --- |
| CCn1cc(C(=O)O)c(=O)c2cc(F)c(N3CCC(C)CC3)c(F)c21 | 1 (≈ 2.85 µM) |
| CCn1cc(C(=O)O)c(=O)c2cc(F)c(N3CCN(c4ccccc4)CC3)c(F)c21 | 1.5 (≈ 3.63 µM) |
| CCn1cc(C(=O)O)c(=O)c2cc(F)c(N3CCN(c4ccc(F)cc4)CC3)c(F)c21 | 2.5 (≈ 5.79 µM) |
| CCn1cc(C(=O)O)c(=O)c2cc(F)c(N3CCN(c4ccccc4C#N)CC3)c(F)c21 | 1 (≈ 2.28 µM) |
| CCn1cc(C(=O)O)c(=O)c2cc(F)c(N3CCC(NC)CC3)c(F)c21 | 1.25 (≈ 3.42 µM) |
| CCn1cc(C(=O)O)c(=O)c2cc(F)c(N3CCC(N4CCCCC4)CC3)c(F)c21 | 1.25 (≈ 2.98 µM) |

Tested on: Streptococcus mitis
Assay: Antimicrobial activity against Streptococcus mitis ATCC 6249 after 18 to 24 hrs by microbroth dilution method
Assay type: functional
Conditions: not given
Summary of the method: as §1

| SMILES | MIC [µg/mL] |
| --- | --- |
| CCn1cc(C(=O)O)c(=O)c2cc(F)c(N3CCC(C)CC3)c(F)c21 | 1 (≈ 2.85 µM) |
| CCn1cc(C(=O)O)c(=O)c2cc(F)c(N3CCN(c4ccccc4)CC3)c(F)c21 | 1.5 (≈ 3.63 µM) |
| CCn1cc(C(=O)O)c(=O)c2cc(F)c(N3CCN(c4ccc(F)cc4)CC3)c(F)c21 | 1.5 (≈ 3.48 µM) |
| CCn1cc(C(=O)O)c(=O)c2cc(F)c(N3CCN(c4ccccc4C#N)CC3)c(F)c21 | 1.5 (≈ 3.42 µM) |
| CCn1cc(C(=O)O)c(=O)c2cc(F)c(N3CCC(NC)CC3)c(F)c21 | 2.5 (≈ 6.84 µM) |
| CCn1cc(C(=O)O)c(=O)c2cc(F)c(N3CCC(N4CCCCC4)CC3)c(F)c21 | 2.5 (≈ 5.96 µM) |

Tested on: Salmonella paratyphi
Assay: Antimicrobial activity against Salmonella paratyphi A ATCC 9150 after 18 to 24 hrs by microbroth dilution method
Assay type: functional, Salmonella enterica subsp. enterica serovar Paratyphi A
Conditions: Salmonella enterica
Summary of the method: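 Broth microdilution in 96-well plates; bacteria grown in Mueller Hinton broth with varying concentrations of test compound, incubated at 37 °C for 18–24 h. Plates read visually with a reading mirror and spectrophotometrically at 450 nm. MIC taken as lowest concentration giving complete suppression of visible growth.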

| SMILES | MIC [µg/mL] |
| --- | --- |
| CCn1cc(C(=O)O)c(=O)c2cc(F)c(N3CCN(c4ccccc4C#N)CC3)c(F)c21 | 1.5 (≈ 3.42 µM) |
| CCn1cc(C(=O)O)c(=O)c2cc(F)c(N3CCC(NC)CC3)c(F)c21 | 5 (≈ 13.7 µM) |
| CCn1cc(C(=O)O)c(=O)c2cc(F)c(N3CCC(N4CCCCC4)CC3)c(F)c21 | 1 (≈ 2.38 µM) |

Tested on: Cryptococcus neoformans
Assay: Antimicrobial activity against Cryptococcus neoformans ATCC 14116 after 18 to 24 hrs by microbroth dilution method
Assay type: functional
Conditions: not given
Summary of the method: as §2

| SMILES | MIC [µg/mL] |
| --- | --- |
| CCn1cc(C(=O)O)c(=O)c2cc(F)c(N3CCNCC3)cc21 [NORFLOXACIN] | 4.88 (≈ 15.3 µM) |
| CCn1cc(C(=O)O)c(=O)c2cc(F)c(N3CCC(NC)CC3)c(F)c21 | 1.82 (≈ 4.98 µM) |

Tested on: Klebsiella pneumoniae
Assay: Antimicrobial activity against Klebsiella pneumoniae ATCC 10031 after 18 to 24 hrs by microbroth dilution method
Assay type: functional
Conditions: not given
Summary of the method: as §1

| SMILES | MIC [µg/mL] |
| --- | --- |
| CCn1cc(C(=O)O)c(=O)c2cc(F)c(N3CCC(C)CC3)c(F)c21 | 1.5 (≈ 4.28 µM) |
| CCn1cc(C(=O)O)c(=O)c2cc(F)c(N3CCN(c4ccccc4)CC3)c(F)c21 | 2 (≈ 4.84 µM) |
| CCn1cc(C(=O)O)c(=O)c2cc(F)c(N3CCN(c4ccc(F)cc4)CC3)c(F)c21 | 1.5 (≈ 3.48 µM) |
| CCn1cc(C(=O)O)c(=O)c2cc(F)c(N3CCN(c4ccccc4C#N)CC3)c(F)c21 | 1 (≈ 2.28 µM) |
| CCn1cc(C(=O)O)c(=O)c2cc(F)c(N3CCC(NC)CC3)c(F)c21 | 5 (≈ 13.7 µM) |
| CCn1cc(C(=O)O)c(=O)c2cc(F)c(N3CCC(N4CCCCC4)CC3)c(F)c21 | 2.5 (≈ 5.96 µM) |

Tested on: Shigella boydii
Assay: Antimicrobial activity against Shigella boydii ATCC 9207 after 18 to 24 hrs by microbroth dilution method
Assay type: functional
Conditions: not given
Summary of the method: as §1

| SMILES | MIC [µg/mL] |
| --- | --- |
| CCn1cc(C(=O)O)c(=O)c2cc(F)c(N3CCN(c4ccc(F)cc4)CC3)c(F)c21 | 2 (≈ 4.64 µM) |
| CCn1cc(C(=O)O)c(=O)c2cc(F)c(N3CCN(c4ccccc4C#N)CC3)c(F)c21 | 2 (≈ 4.56 µM) |
| CCn1cc(C(=O)O)c(=O)c2cc(F)c(N3CCC(NC)CC3)c(F)c21 | 1 (≈ 2.74 µM) |
| CCn1cc(C(=O)O)c(=O)c2cc(F)c(N3CCC(N4CCCCC4)CC3)c(F)c21 | 1 (≈ 2.38 µM) |
